Sampled rows, rich in hits. Any-hit rate of the full collection: about 3.4%.
CHRM1 antagonist – human CHRM1 antagonism; inhibition, % at 3 µM; 360,000 compounds, 1.3% hits; CHO-K1 hM1, Fluo-8 calcium fluorescence, ACh EC80 antagonist;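 active means percent inhibition above its own plate's cutoff, namely the mean of that plate's compound wells plus 3 SD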;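 further: peak over basal fluorescence ratio during 140 s after agonist addition; 0% = ACh EC80 plus DMSO and 100% = DMSO alone without agonist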
Target sequence (P11229 whole entry, looked up): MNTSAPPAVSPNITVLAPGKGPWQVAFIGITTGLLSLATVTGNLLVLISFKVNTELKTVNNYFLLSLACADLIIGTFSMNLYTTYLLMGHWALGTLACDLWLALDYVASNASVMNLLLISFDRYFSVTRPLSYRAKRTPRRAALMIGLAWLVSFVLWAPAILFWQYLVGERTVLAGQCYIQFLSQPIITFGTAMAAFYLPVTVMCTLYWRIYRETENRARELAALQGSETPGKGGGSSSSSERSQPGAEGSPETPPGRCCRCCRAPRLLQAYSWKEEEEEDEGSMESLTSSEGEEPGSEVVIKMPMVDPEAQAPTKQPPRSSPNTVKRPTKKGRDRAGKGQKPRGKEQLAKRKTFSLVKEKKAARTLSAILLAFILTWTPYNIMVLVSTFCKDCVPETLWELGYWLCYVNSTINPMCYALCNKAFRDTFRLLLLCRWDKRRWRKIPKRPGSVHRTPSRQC
TAAR1 antag – human TAAR1 antagonism; Q96RJ0; CHO RD-HGA16 TAAR1, Fluo-8 calcium fluorescence, antagonist; inhibition, % at 3 µM; 360,000 compounds, 1.5% hits; AID 624466;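 active means inhibition above a per-plate cutoff, the mean inhibition of test compounds on that plate plus 3 SD, cut at about 49% in these data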;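 further: 0% = DMSO plus EC80 beta-PEA response and 100% = DMSO alone without agonist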
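test system = CHO RD-HGA16 cells bearing hTAAR1 | replication = singlicate | controls = DMSO-only wells and EC80 β-PEA-stimulated wells | reagent = EC80 β-phenethylamine stimulus | read-out basis = percent inhibition of PEA-evoked calcium signal, max/basal emission ratio | schedule = seeding 17-24 h prior, 75-min 37 °C, 30-min RT dye loading | signal = kinetic Fluo-8 calcium fluorescence measurement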
M1 ag – agonists of human M1 muscarinic receptor; P11229; CHO-K1 hM1, Fluo-8 calcium fluorescence, agonist mode; 0% DMSO, 100% acetylcholine EC100; activation, % at 3 µM; 360,000 compounds, 0.33% hits;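 active means activation above the run's mean compound activation plus 3 SD, cut at about 16% in these data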;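 further: peak over basal fluorescence ratio within a 140 s kinetic read after compound addition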
TAAR1 ag – human TAAR1 agonism. Q96RJ0. CHO RD-HGA16 TAAR1, Fluo-8 calcium fluorescence; vehicle wells 0%, saturating PEA agonist 100%. 360,000 compounds, 0.99% hits. activation, % at 3 µM. AID 624467;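 active means activation above the mean activation of all test compounds in the run plus 3 SD, cut at about 38% in these data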
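test system = CHO RD-HGA16 cells carrying human TAAR1 plus Gα16 | schedule = 17-24 h seeding, 75 min 37 °C dye, 30 min RT | compound dosing = 3 µM single concentration | control set = DMSO and PEA EC100 | replicates = n 1 | signal = Fluo-8 fluorescence, 5 s baseline then 140 s kinetic read | measure = percent activation vs PEA EC100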
M1 PAM – potentiates human M1 receptor response to acetylcholine. 360,000 compounds, 0.088% hits. activation, % at 3 µM. P11229. CHO-K1 hM1, Fluo-8 calcium fluorescence, ACh EC20; 0% = ACh EC20, 100% = maximal ACh. AID 588819; in the data active means activation above about 19%, passing the limit was not always enough
TAAR1 ag conf – human TAAR1 agonism, confirmed; CHO RD-HGA16 TAAR1, Fluo-8 calcium fluorescence; scaled: DMSO 0%, maximal phenethylamine 100%; shares compounds with TAAR1 ag; 2,400 compounds, 82% hits; activation, % at 3 µM;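 active means activation above a cutoff set at the run's mean compound activation plus 3 SD, cut at about 39% in these data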
Ga16 ag counter – nonselective agonist in parental cells, TAAR1 agonist counter-screen; CHO-Ga16 parental, Fluo-8 calcium fluorescence; normalized to maximal ATP response, DMSO zero; shares compounds with TAAR1 ag; 2,400 compounds, 50% hits; activation, % at 3 µM; AID 651787;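 active means activation above the run cutoff, the mean activation over all tested wells plus 3 SD, cut at about 12% in these data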;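 further: 0% = DMSO wells and 100% = maximal ATP response on the peak over basal ratio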
TAAR1 desens – human TAAR1 agonist that also desensitizes the receptor; shares compounds with TAAR1 ag; CHO RD-HGA16 hTAAR1, Fluo-8 calcium, beta-PEA response inhibition; inhibition, % at 3 µM; 2,400 compounds, 46% hits; AID 651951;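 active means inhibition above the run cutoff, the mean inhibition of all test compounds plus 3 SD, cut at about 49% in these data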;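 further: beta-PEA stimulus applied at its EC80; loss of beta-PEA calcium signal after compound pretreatment read as receptor desensitization; 0% = DMSO with beta-PEA at EC80 and 100% = DMSO alone without agonist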
Ga16 nonsel ant – nonselective Ga16 antagonism, counter-screen | CHO-Ga16 ATP-induced calcium, Fluo-8 fluorescence | shares compounds with TAAR1 ag | inhibition, % at 3 µM | 2,400 compounds, 39% hits | AID 651952;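 active means inhibition above the plate's mean compound inhibition plus 3 SD, computed per plate, cut at about 22% in these data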;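 further: 0% = EC80 ATP with DMSO and 100% = DMSO wells without ATP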
* = called active by the depositor.

Screening Nc1nc(CN2CCCCCC2)nc(Nc2ccccc2)n1 returned CHRM1 antagonist -10.3, TAAR1 antag -16.5, M1 ag -3.5, TAAR1 ag 5.8 and M1 PAM 7.0.
`Cc1cc(C)c(C(=O)OCC(=O)NC(=O)c2ccccc2)c(C)c1` gave CHRM1 antagonist 0.7, TAAR1 antag 69.6*, M1 ag -2.6, TAAR1 ag 58.5*, M1 PAM -2.4, TAAR1 ag conf 6.3, Ga16 ag counter 6.5, TAAR1 desens 45.6 and Ga16 nonsel ant 34.0*.
For O=C(CCN1C(=O)C2C3C=CC(C3)C2C1=O)N1CCN(c2ccccn2)CC1 (stereo unspecified) the results were CHRM1 antagonist -5.2, TAAR1 antag 0.9, M1 ag -3.6, TAAR1 ag 11.0 and M1 PAM 6.7.
Cc1ccc(-n2nc3c(=O)n(CCCC(=O)NCCc4ccccc4)nc(C)c3c2C)cc1 was read as CHRM1 antagonist 3.3, TAAR1 antag -23.0, M1 ag -6.0, TAAR1 ag 41.0*, M1 PAM -1.2, TAAR1 ag conf 36.2, Ga16 ag counter 5.0, TAAR1 desens -0.6 and Ga16 nonsel ant 8.0.
Screening COc1cccc(C(=O)N[C@H](C(=O)N2CCC[C@H]2C(=O)NCCc2ccccc2Cl)C(C)C)c1 returned TAAR1 antag 77.6*, TAAR1 ag 71.2*, TAAR1 ag conf 85.1*, Ga16 ag counter 3.6, TAAR1 desens 94.6* and Ga16 nonsel ant 7.6.
Screening CN1CCN(c2ccc(NC(=O)c3ccc([N+](=O)[O-])o3)cc2Cl)CC1 returned CHRM1 antagonist -7.0, TAAR1 antag 4.3, M1 ag -9.9, TAAR1 ag 44.8*, M1 PAM 4.5, TAAR1 ag conf 54.6*, Ga16 ag counter 1.1, TAAR1 desens 27.5 and Ga16 nonsel ant 11.7.
Screening CN(C)S(=O)(=O)c1cc(NC(=O)CNCc2ccccc2)ccc1Cl returned CHRM1 antagonist -7.0, TAAR1 antag -0.5, M1 ag -6.3, TAAR1 ag 9.1 and M1 PAM 3.1.
For C[C@@H]1CN([C@H](C)CO)C(=O)c2cc(Br)cnc2O[C@H]1CN(C)C(=O)c1ccc(F)cc1 the results were TAAR1 antag -12.2 and TAAR1 ag 0.9.
CCCCCNCc1ccc(Br)cc1 was read as CHRM1 antagonist 5.4, TAAR1 antag 2.7, M1 ag 6.7, TAAR1 ag 14.8 and M1 PAM 2.8.
CC1Sc2ccc(S(=O)(=O)N3CCC(C(=O)NCc4ccc(Cl)cc4)CC3)cc2NC1=O (stereo unspecified) was read as CHRM1 antagonist 12.8, TAAR1 antag 15.1, M1 ag -1.9, TAAR1 ag 6.5 and M1 PAM -9.4.
Cc1ccc(C)c(N/C(N)=N/c2nc(C)cc(C)n2)c1 was read as CHRM1 antagonist 15.3, TAAR1 antag 97.7*, M1 ag 9.5, TAAR1 ag 116.4*, M1 PAM -21.2, TAAR1 ag conf 104.9*, Ga16 ag counter 66.6*, TAAR1 desens 99.3* and Ga16 nonsel ant 76.2*.
`CC(C)(C)NC(=O)C(c1ccccc1F)n1c(=O)c(-c2cc3ccccc3[nH]2)nc2ccccc21` (stereo unspecified) gave TAAR1 antag -36.8 and TAAR1 ag -1.5.
`C/C=C(\C)C(=O)OC1c2c(ccc3ccc(=O)oc23)OC(C)(C)C1OC(C)=O` (stereo unspecified) gave CHRM1 antagonist -4.4, TAAR1 antag 62.2*, M1 ag 3.4, TAAR1 ag 50.8*, M1 PAM -5.0, TAAR1 ag conf 45.5*, Ga16 ag counter 29.1*, TAAR1 desens 79.1* and Ga16 nonsel ant 53.7*.
